Measured values from different studies.
Lines come from different studies, so protocols differ.
Effect on: enzyme activity
Action: inhibitor
RET: Proto-oncogene tyrosine-protein kinase receptor Ret (RET, Homo sapiens, UniProt P07949)
RET V804L: Proto-oncogene tyrosine-protein kinase receptor Ret (RET, Homo sapiens, UniProt P07949, V804L)

For `CC/C(=N\NC(=O)NCc1cccc(O)c1)c1ccc(O)c(C)c1O`, the inhibition was 0.2% (RET; 0.1 µM).
`COc1cc2ncnc(Nc3ccc(Oc4ccccc4)cc3C)c2cc1OC` gave an inhibition of 34% (RET; 1 µM).
With `CNCc1ccc(-c2cc(-c3nc(-c4ccc(S(=O)(=O)C(C)C)cc4)cnc3N)on2)cc1` the inhibition was 42% (RET; 2 µM).
The inhibition of `C=CC(=O)Nc1cc(Nc2nccc(Nc3cc(Cl)c(F)cc3C(C)(C)O)n2)c(OC)cc1N1CC[C@@H](N(C)C)C1` is reported as 1% (RET; 1 µM).
`COc1cc(-c2cc(-c3ccc(N4CCNCC4)cc3)cnc2N)cc(OC)c1OC` gave an inhibition of 2% (RET V804L; 0.1 µM).
The inhibition of `CNC(=O)c1cc2c(Oc3ccc(NC(=O)C4(C(=O)Nc5ccc(F)cc5)CC4)cc3)ccnc2cc1OC` is reported as 90% (RET V804L; radiometric; 1 µM).
`COc1cc2ncnc(Nc3ccc(Oc4ccccc4)c(C)c3C)c2cc1OC` has an inhibition of 31% (Proto-oncogene tyrosine-protein kinase receptor Ret (RET, Homo sapiens, UniProt P07949, Y791F); 1 µM).
`COc1cc2nccc(Oc3ccc(NC(=O)c4c5n(n(-c6ccc(F)cc6)c4=O)CCCC5)cc3)c2cc1OC` gave an inhibition of 15% (RET; 0.1 µM).
